Assay results: ChEMBL document CHEMBL4392833, “Thiazolyl-pyrazole derivatives as potential antimycobacterial agents” (Bioorg Med Chem Lett, 2019)

Key:
[1] = test system: Mycobacterium tuberculosis variant bovis; experiment: Antitubercular activity against dormant stage of Mycobacterium bovis BCG ATCC 35743 by two fold dilution technique; format: functional; conditions: BCG str. ATCC 35743
In short: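 MIC against dormant-stage bacilli, read out by XTT reduction menadione assay (XRMA), with rifampicin MIC determined the same way as reference.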

[2] = test system: Mycobacterium tuberculosis variant bovis; experiment: Antitubercular activity against dormant stage of Mycobacterium bovis BCG ATCC 35743 after 12 days by nitrate reductase assay; format: functional, organism-based; conditions: BCG str. ATCC 35743, 288 h
[3] = test system: Mycobacterium tuberculosis variant bovis; experiment: Antitubercular activity against dormant stage of Mycobacterium bovis BCG ATCC 35743 assessed as growth inhibition at 30 ug/ml after 12 days by nitrate reductase assay relative to control; format: functional; conditions: BCG str. ATCC 35743, 288 h
[4] = test system: Mycobacterium tuberculosis variant bovis; experiment: Antitubercular activity against dormant stage of Mycobacterium bovis BCG ATCC 35743 assessed as growth inhibition at 10 ug/ml after 12 days by nitrate reductase assay relative to control; format: functional; conditions: BCG str. ATCC 35743, 288 h
[5] = test system: Mycobacterium tuberculosis variant bovis; experiment: Antitubercular activity against dormant stage of Mycobacterium bovis BCG ATCC 35743 assessed as growth inhibition at 3 ug/ml after 12 days by nitrate reductase assay relative to control; format: functional; conditions: BCG str. ATCC 35743, 288 h
[6] = test system: Mycobacterium tuberculosis variant bovis; experiment: Potency index, ratio of rifampicin MIC to test compound MIC for dormant stage of Mycobacterium bovis BCG ATCC 35743; format: functional, BCG str. ATCC 35743

SMILES | MIC90 [1] | IC50 [2] | inhibition at 30 µg/mL [3] [%] | inhibition at 10 µg/mL [4] [%] | inhibition at 3 µg/mL [5] [%] | Ratio [6]
Cc1ccc(O)c(C(=O)/C=C/c2cn(-c3ccc(F)cc3)nc2-c2sc(C)nc2C)c1 | 16.2 µM | 1.59 µM | 96.9 | 85.2 | 60.9 | 
Cc1ccc(O)c(C2=NNC(c3cn(-c4ccc(F)cc4)nc3-c3sc(C)nc3C)C2)c1 (stereo not drawn) | 63.1 µM | 46.4 µM | 97.5 | 82.7 | 33 | 
Cc1ccc2oc(-c3cn(-c4ccc(F)cc4)nc3-c3sc(C)nc3C)cc(=O)c2c1 | 1.18 µM | 5.89 µM | 95.6 | 96.6 | 97.6 | 
Cc1nc(C)c(-c2nn(-c3ccc(F)cc3)cc2/C=C/C(=O)c2cc(Br)ccc2O)s1 | > 30 µg/mL | > 30 µg/mL | 19.2 | 16.4 | 5.7 | 
Cc1nc(C)c(-c2nn(-c3ccc(F)cc3)cc2/C=C/C(=O)c2cc(Cl)ccc2O)s1 | > 30 µg/mL | > 30 µg/mL | 19.6 | 5.45 | 5.71 | 
Cc1nc(C)c(-c2nn(-c3ccc(F)cc3)cc2/C=C/C(=O)c2c(O)cc(C)c(Cl)c2C)s1 | > 30 µg/mL | > 30 µg/mL | 9.91 | 4.19 | 8.39 | 
Cc1nc(C)c(-c2nn(-c3ccc(F)cc3)cc2/C=C/C(=O)c2cc(Cl)c(C)cc2O)s1 | 6.85 µM | 0.79 µM | 97.2 | 52.8 | 8.47 | 
Cc1nc(C)c(-c2nn(-c3ccc(F)cc3)cc2C2CC(c3cc(Cl)c(C)cc3O)=NN2)s1 (stereo not drawn) | 4.77 µM | 9.65 µM | 98.5 | 89.7 | 69.6 | 
CO[C@H]1/C=C/O[C@@]2(C)Oc3c(C)c(O)c4c(O)c(c(/C=N/N5CCN(C)CC5)c(O)c4c3C2=O)NC(=O)/C(C)=C\C=C\[C@H](C)[C@H](O)[C@@H](C)[C@@H](O)[C@@H](C)[C@H](OC(C)=O)[C@@H]1C [RIFAMPIN] | 0.98 µM | 0.91 µM |  |  |  | 
Cc1nc(C)c(-c2nn(-c3ccc(F)cc3)cc2-c2cc(=O)c3cc(Cl)c(C)cc3o2)s1 | 2.85 µM | 3.69 µM | 98.2 | 98.9 | 99.7 | 
Cc1nc(C)c(-c2nn(-c3ccc(F)cc3)cc2C2CC(c3c(O)cc(C)c(Cl)c3C)=NN2)s1 (stereo not drawn) | 4.55 µM | 5.04 µM | 98.4 | 98 | 89 | 
Cc1nc(C)c(-c2nn(-c3ccc(F)cc3)cc2C2CC(c3cc(Cl)ccc3O)=NN2)s1 (stereo not drawn) | 1.54 µM | 2.48 µM | 99.7 | 99.7 | 99.2 | 
Cc1nc(C)c(-c2nn(-c3ccc(F)cc3)cc2C2CC(c3cc(Br)ccc3O)=NN2)s1 (stereo not drawn) | 0.39 µM | 5.79 µM | 99.5 | 98.7 | 96.2 | 4
Cc1nc(C)c(-c2nn(-c3ccc(F)cc3)cc2/C=C/C(=O)c2cc(Cl)cc(Cl)c2O)s1 | > 30 µg/mL | > 30 µg/mL | 29.8 | 10.1 | 8.72 | 
